# Where two headings read alike, the source gives them in different places.
# Columns and labels:
# [1] = Solubility limit; assay type: physicochemical
# [2] = target: cytochrome bc1 (Candida albicans, UniProt P0C8L0); assay: Cytochrome bc1 enzymatic activity in purified C. albicans mitochondria; assay type: biochemical; conditions: for Extent of inhibition of C. albicans cytochrome bc1 activity: maximal effect
# [3] = target: cytochrome bc1 (Saccharomyces cerevisiae, UniProt P00163); assay: Cytochrome bc1 enzymatic activity in purified yeast mitochondria; assay type: biochemical; conditions: read-out: IC50 cytochrome bc1 inhibition; S. cerevisiae mitochondria, wild type
# [4] = Plasma stability; assay type: in vitro ADME, human
# [5] = target: T1, human cytochrome bc1 (Homo sapiens, UniProt P00156); conditions: human IC50 versus C. albicans homolog IC50
# [6] = tested on: S. cerevisiae (BY4741); assay type: cell-based
# [7] = tested on: C. albicans (SC5314); assay: C. albicans growth in media with glucose or glycerol as carbon source; assay type: cell-based, Candida albicans
# Outline: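 Growth compared in synthetic medium of yeast nitrogen base with complete amino acid supplement, containing either 2% glucose or 2% glycerol as carbon source. Data pooled from two independent experiments.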
# [8] = Mouse liver microsome stability; assay type: in vitro ADME; conditions: 15 minute incubation at 37 C
# [9] = tested on: C. albicans CaCi-2; assay type: cell-based, Candida albicans; conditions: in the presence of fluconazole; SAR statement
# [10] = tested on: C. albicans SC5314; assay: Diffusion halo assay on agar plates with various carbon sources; assay type: cell-based, Candida albicans; conditions: 10 μg disc
# Outline: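 SC5314 cells were spread on agar plates with different carbon sources. These included 80% fetal bovine serum as nutrient source (~0.1-0.2% glucose), high (2%) glucose, galactose and non-fermentable sources. A filter disc carried 10 μg test compound in DMSO or DMSO alone. The zone of growth inhibition was scored.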
# [11] = tested on: Aspgerillus terreus; assay: Single-agent growth inhibition of Aspgerillus terreus; assay type: cell-based; conditions: enhanced under respiratory growth conditions
# [12] = tested on: Scedosporium prolificans; assay: Single-agent growth inhibition of Scedosporium prolificans; assay type: cell-based; conditions: enhanced under respiratory growth conditions
# [13] = tested on: C. albicans; assay: Co-culture of C. albicans with mouse bone-marrow-derived macrophages; assay type: cell-based, Candida albicans; conditions: 5 μM
# [14] = tested on: C. albicans SC5314; assay: Clonogenic survival in liquid culture; assay type: cell-based, Candida albicans; conditions: for Effect on growth and viability as single agent: 32 mg/L fluconazole alone or 10 μM Inz-5 alone
# [15] = tested on: Rhizopus oryzae; assay: Single-agent growth inhibition of Rhizopus oryzae; assay type: cell-based; conditions: enhanced under respiratory growth conditions
# [16] = tested on: C. albicans wild-type (SC5314); assay: Emergence of fluconazole-resistant colonies on agar plates; assay type: cell-based, Candida albicans
# [17] = target: T1, human cytochrome bc1; assay: biochemical
# [18] = tested on: malarial cytochrome B; conditions: ref Hughes et al., 1998; cited from earlier work
# [19] = tested on: HepG2 cells; assay: Mammalian cell respiration toxicity; assay type: cell-based; conditions: Homo sapiens, HepG2, read-out: IC50 toxicity to respiring HepG2 cells
# Outline: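 HepG2 cells were passaged in high-glucose DMEM, washed and resuspended in glucose-free DMEM with 10 mM galactose to force respiration, then seeded at 10,000 cells/well. After 72 hr with test compound, cellular ATP was measured by luminescent assay (reagent at 1:5 dilution) as a proxy for growth. IC50 was averaged from at least 2 independent experiments.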
# [20] = tested on: C. albicans CaCi-2 and rip1Δ/Δ; assay: Mouse systemic infection; assay type: in vivo, Balb/C mice; conditions: low inoculum of CaCi-2 or rip1Δ/Δ; fluconazole 24 mg/kg IP for 3 days
# [21] = media containing glycerol as the sole carbon source
# Chain of cytochrome bc1 (Candida albicans, UniProt P0C8L0) (P0C8L0 whole entry): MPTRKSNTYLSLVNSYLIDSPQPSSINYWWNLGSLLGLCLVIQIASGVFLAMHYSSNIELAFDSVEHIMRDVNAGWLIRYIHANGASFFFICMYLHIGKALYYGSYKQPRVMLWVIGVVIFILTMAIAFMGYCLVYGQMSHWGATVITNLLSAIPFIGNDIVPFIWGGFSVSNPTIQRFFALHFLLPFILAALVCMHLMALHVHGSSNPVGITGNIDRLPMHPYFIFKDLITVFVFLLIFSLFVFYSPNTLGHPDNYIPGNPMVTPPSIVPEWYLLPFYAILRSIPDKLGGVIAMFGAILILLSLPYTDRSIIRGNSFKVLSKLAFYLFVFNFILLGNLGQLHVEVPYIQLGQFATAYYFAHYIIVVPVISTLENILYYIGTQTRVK
structure (smiles),measurement,setting,value
COC(=O)Cn1nc(-c2ccccc2)c2ccccc21 [Inz-1],Solubility limit,[1],32 µM
same,Extent of inhibition of C. albicans cytochrome bc1 activity,[2],significant residual activity
same,IC50,[3],2500 nM
same,Plasma stability,[4]; incubation of 1 hour at 37 C in human plasma,fully degraded
same,Fold higher IC50 for human than for C. albicans cytochrome bc1,[5],5.6 fold
same,Resistance conferred by L275S mutation,[6]; cytochrome B L275S mutant,confer resistance
same,Resistance conferred by P270L mutation,[6]; cytochrome B P270L mutant,confer resistance
same,Growth inhibition,[6]; glucose media,only mildly slowing growth
same,Growth inhibition,[6]; [21],potently inhibited growth
same,Resistance conferred by G143A mutation,"[6]; yeast cytochrome B G143A mutant, respiratory growth",strong resistance
same,Growth inhibition,[7]; glucose media,only mildly slowing growth
same,Growth inhibition,[7]; [21],potently inhibited growth
same,Compound remaining in mouse liver microsomes,[8],< 1%
COC(=O)Cn1nc(-c2cc(C(F)(F)F)ccc2F)c2ccccc21 [Inz-2],Potency against the fungal enzyme,[2]; compared with Inz-1,significant enhancement of potency
COC(=O)Cn1nc(-c2ccccc2)c2cccc(C)c21 [Inz-3],Activity against Candida proliferation,[9],beneficial to both the activity and the selectivity
Cc1cccc2c(-c3cc(C(F)(F)F)ccc3F)nn(Cc3nnn(C)n3)c12 [Inz-5],Growth inhibition in halo assay,[10]; 80% fetal bovine serum as the nutrient source,slight growth inhibition
same,Growth inhibition in halo assay,"[10]; amino acids, lactate, or acetate as the carbon source",potent and profound growth inhibition
same,Growth inhibition in halo assay,[10]; galactose,moderate growth inhibition
same,Growth inhibition in halo assay,[10]; high glucose,very little growth inhibition
same,Growth inhibition as a single agent,[11],promising growth inhibition
same,Extent of inhibition of C. albicans cytochrome bc1 activity,[2],complete inhibition
same,Growth inhibition as a single agent,[12],promising growth inhibition
same,Activity against Candida proliferation,[9],sub-micromolar activity
same,Fungal growth in the presence of macrophages,[13]; 14-hour co-culture,sharply curtailed fungal growth
same,Escape of C. albicans from macrophages,[13]; 2 hours,remained trapped in the phagosome
same,Reduction of the number of viable colonies,[14]; 10 μM Inz-5 in combination with 32 mg/L fluconazole,97%
same,Effect on growth and viability as single agent,[14],partially slowed growth
same,Growth inhibition as a single agent,[15],promising growth inhibition
same,Plasma stability,[4]; 3 hours of incubation in human serum,fully recovered
same,Effect on colonies,[16]; 10 μM Inz-5 alone,"reduced colony size, but no reduction in the total number of colonies"
same,Effect on emergence of resistant colonies,[16]; 10 μM Inz-5 in combination with 64 mg/L fluconazole,completely abrogated the emergence of resistant colonies
same,Compound remaining in mouse liver microsomes,[8],19.5%
Cn1nnc(Cn2nc(-c3ccccc3)c3ccccc32)n1 [Inz-34],Activity against Candida proliferation,[9],retained activity
c1ccc(-c2nn(Cc3cnccn3)c3ccccc23)cc1 [Inz-37],Activity against Candida proliferation,[9],retained activity
O=C1C(O)=C([C@H]2CC[C@H](c3ccc(Cl)cc3)CC2)C(=O)c2ccccc21 [atovaquone],IC50,[17],1800 nM
same,Potency against the malarial cytochrome B,[18],low nanomolar potency
same,IC50,[19],12700 nM
"OC(Cn1cncn1)(Cn1cncn1)c1ccc(F)cc1F [fluconazole, reference compound]",Brain fungal burden,[20],eliminated brain colonization
same,Effect on growth and viability as single agent,[14],slowed growth of the wild-type strain but did not cause a decrease in viability
same,Rate of emergence of resistant colonies,[16]; 64 mg/L fluconazole alone,~ 0.5%
